Experimental data taken from ChEMBL document CHEMBL4689842, “EUbOPEN Chemogenomics Library wave 1” (2021).

Test system: HEK-293T
Experiment: Multiplex assay against HEK293T;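 as to Population Tubulin-Different-Phenotype (%): share of the cells with healthy nuclei that show this phenotype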
Format: toxicity, cell-based
Conditions: human
Method in brief: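 Hoechst33342, BioTracker Green Microtubule Cytoskeleton Dye, MitoTracker Red and Annexin V Alexa Fluor 680 were added to live cells at seeding, and imaging on a CQ1 microscope at 37°C and 5% CO2 followed compound addition. Gating by CellPathfinder machine learning separated cells into Hoechst high-intensity objects or normal cells, then normal cells into healthy, pyknosed or fragmented nuclei, then pyknosed cells into mitotic or apoptotic. Per cents of healthy-nucleus cells are reported for the tubulin, mitochondrial-mass and membrane-permeability phenotypes.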

[1] = 12 h, 1 µM, compound concentration 1 uM, replicate 1
[2] = 12 h, 1 µM, compound concentration 1 uM, replicate 2
[3] = 12 h, 10 µM, compound concentration 10 uM, replicate 1
[4] = 12 h, 10 µM, compound concentration 10 uM, replicate 2
[5] = 24 h, 1 µM, compound concentration 1 uM, replicate 1
[6] = 24 h, 1 µM, compound concentration 1 uM, replicate 2
[7] = 24 h, 10 µM, compound concentration 10 uM, replicate 1
[8] = 24 h, 10 µM, compound concentration 10 uM, replicate 2
[9] = 48 h, 1 µM, compound concentration 1 uM, replicate 1
[10] = 48 h, 1 µM, compound concentration 1 uM, replicate 2
[11] = 48 h, 10 µM, compound concentration 10 uM, replicate 1
[12] = 48 h, 10 µM, compound concentration 10 uM, replicate 2

For Cc1[nH]c(/C=C2\C(=O)Nc3ccc(S(=O)(=O)N(C)c4cccc(Cl)c4)cc32)c(C)c1C(=O)N1CCN(C)CC1, the “Population Apoptotic (%)” value [1] was 60%, the “Population Fragmented Nuclei (%)” value [1] was 7% and the “Population Healthy Nuclei (%)” value [1] was 47%. For the same compound, the “Population Hoechst High Intensity Objects (%)” value [1] was 16%, the “Population Membrane Permeable-Phenotype (%)” value [1] was 7% and the “Population Mitochondria Different-Phenotype (%)” value [1] was 93%. For the same compound, the “Population Mitotic Cells (%)” value [1] was 39%, the “Population Normal (%)” value [1] was 83% and the “Population Pyknosed Nuclei (%)” value [1] was 44%. The “Population Tubulin-Different-Phenotype (%)” value [1] was 91%, the “Total Cell Count” value [1] was 198 and the “Population Apoptotic (%)” value [2] was 23%. For the same compound, the “Population Fragmented Nuclei (%)” value [2] was 6%, the “Population Healthy Nuclei (%)” value [2] was 46% and the “Population Hoechst High Intensity Objects (%)” value [2] was 4%. For the same compound, the “Population Membrane Permeable-Phenotype (%)” value [2] was 18%, the “Population Mitochondria Different-Phenotype (%)” value [2] was 52% and the “Population Mitotic Cells (%)” value [2] was 76%. The “Population Normal (%)” value [2] was 95%, the “Population Pyknosed Nuclei (%)” value [2] was 47% and the “Population Tubulin-Different-Phenotype (%)” value [2] was 71%. The “Total Cell Count” value [2] was 243, the “Population Apoptotic (%)” value [3] was 67% and the “Population Fragmented Nuclei (%)” value [3] was 12%. For the same compound, the “Population Healthy Nuclei (%)” value [3] was 29%, the “Population Hoechst High Intensity Objects (%)” value [3] was 15% and the “Population Membrane Permeable-Phenotype (%)” value [3] was 5%. The “Population Mitochondria Different-Phenotype (%)” value [3] was 90%, the “Population Mitotic Cells (%)” value [3] was 32% and the “Population Normal (%)” value [3] was 84%. The “Population Pyknosed Nuclei (%)” value [3] was 57%, the “Population Tubulin-Different-Phenotype (%)” value [3] was 98% and the “Total Cell Count” value [3] was 214. The “Population Apoptotic (%)” value [4] was 50%, the “Population Fragmented Nuclei (%)” value [4] was 4% and the “Population Healthy Nuclei (%)” value [4] was 40%. For the same compound, the “Population Hoechst High Intensity Objects (%)” value [4] was 5%, the “Population Membrane Permeable-Phenotype (%)” value [4] was 19% and the “Population Mitochondria Different-Phenotype (%)” value [4] was 57%. For the same compound, the “Population Mitotic Cells (%)” value [4] was 50%, the “Population Normal (%)” value [4] was 94% and the “Population Pyknosed Nuclei (%)” value [4] was 55%. For the same compound, the “Population Tubulin-Different-Phenotype (%)” value [4] was 93%, the “Total Cell Count” value [4] was 157 and the “Population Apoptotic (%)” value [5] was 55%. The “Population Fragmented Nuclei (%)” value [5] was 11%, the “Population Healthy Nuclei (%)” value [5] was 48% and the “Population Hoechst High Intensity Objects (%)” value [5] was 18%. The “Population Membrane Permeable-Phenotype (%)” value [5] was 3%, the “Population Mitochondria Different-Phenotype (%)” value [5] was 85% and the “Population Mitotic Cells (%)” value [5] was 44%. The “Population Normal (%)” value [5] was 81%, the “Population Pyknosed Nuclei (%)” value [5] was 40% and the “Population Tubulin-Different-Phenotype (%)” value [5] was 86%. The “Total Cell Count” value [5] was 212, the “Population Apoptotic (%)” value [6] was 24% and the “Population Fragmented Nuclei (%)” value [6] was 4%. For the same compound, the “Population Healthy Nuclei (%)” value [6] was 56%, the “Population Hoechst High Intensity Objects (%)” value [6] was 3% and the “Population Membrane Permeable-Phenotype (%)” value [6] was 7%. The “Population Mitochondria Different-Phenotype (%)” value [6] was 57%, the “Population Mitotic Cells (%)” value [6] was 75% and the “Population Normal (%)” value [6] was 96%. The “Population Pyknosed Nuclei (%)” value [6] was 38%, the “Population Tubulin-Different-Phenotype (%)” value [6] was 71% and the “Total Cell Count” value [6] was 295. For the same compound, the “Population Apoptotic (%)” value [7] was 88%, the “Population Fragmented Nuclei (%)” value [7] was 15% and the “Population Healthy Nuclei (%)” value [7] was 27%. The “Population Hoechst High Intensity Objects (%)” value [7] was 12%, the “Population Membrane Permeable-Phenotype (%)” value [7] was 5% and the “Population Mitochondria Different-Phenotype (%)” value [7] was 100%. For the same compound, the “Population Mitotic Cells (%)” value [7] was 11%, the “Population Normal (%)” value [7] was 87% and the “Population Pyknosed Nuclei (%)” value [7] was 56%. The “Population Tubulin-Different-Phenotype (%)” value [7] was 98%, the “Total Cell Count” value [7] was 230 and the “Population Apoptotic (%)” value [8] was 83%. The “Population Fragmented Nuclei (%)” value [8] was 7%, the “Population Healthy Nuclei (%)” value [8] was 35% and the “Population Hoechst High Intensity Objects (%)” value [8] was 4%. The “Population Membrane Permeable-Phenotype (%)” value [8] was 10%, the “Population Mitochondria Different-Phenotype (%)” value [8] was 81% and the “Population Mitotic Cells (%)” value [8] was 16%. The “Population Normal (%)” value [8] was 95%, the “Population Pyknosed Nuclei (%)” value [8] was 57% and the “Population Tubulin-Different-Phenotype (%)” value [8] was 96%. The “Total Cell Count” value [8] was 162, the “Population Apoptotic (%)” value [9] was 55% and the “Population Fragmented Nuclei (%)” value [9] was 14%. For the same compound, the “Population Healthy Nuclei (%)” value [9] was 56%, the “Population Hoechst High Intensity Objects (%)” value [9] was 19% and the “Population Membrane Permeable-Phenotype (%)” value [9] was 2%. The “Population Mitochondria Different-Phenotype (%)” value [9] was 66%, the “Population Mitotic Cells (%)” value [9] was 44% and the “Population Normal (%)” value [9] was 80%. For the same compound, the “Population Pyknosed Nuclei (%)” value [9] was 29%, the “Population Tubulin-Different-Phenotype (%)” value [9] was 74% and the “Total Cell Count” value [9] was 246. The “Population Apoptotic (%)” value [10] was 31%, the “Population Fragmented Nuclei (%)” value [10] was 4% and the “Population Healthy Nuclei (%)” value [10] was 75%. The “Population Hoechst High Intensity Objects (%)” value [10] was 1%, the “Population Membrane Permeable-Phenotype (%)” value [10] was 8% and the “Population Mitochondria Different-Phenotype (%)” value [10] was 20%. For the same compound, the “Population Mitotic Cells (%)” value [10] was 68%, the “Population Normal (%)” value [10] was 98% and the “Population Pyknosed Nuclei (%)” value [10] was 19%. The “Population Tubulin-Different-Phenotype (%)” value [10] was 54%, the “Total Cell Count” value [10] was 469 and the “Population Apoptotic (%)” value [11] was 92%. The “Population Fragmented Nuclei (%)” value [11] was 17%, the “Population Healthy Nuclei (%)” value [11] was 30% and the “Population Hoechst High Intensity Objects (%)” value [11] was 15%. For the same compound, the “Population Membrane Permeable-Phenotype (%)” value [11] was 5%, the “Population Mitochondria Different-Phenotype (%)” value [11] was 100% and the “Population Mitotic Cells (%)” value [11] was 7%. The “Population Normal (%)” value [11] was 84%, the “Population Pyknosed Nuclei (%)” value [11] was 52% and the “Population Tubulin-Different-Phenotype (%)” value [11] was 96%. For the same compound, the “Total Cell Count” value [11] was 223, the “Population Fragmented Nuclei (%)” value [12] was 4% and the “Population Healthy Nuclei (%)” value [12] was 54%. For the same compound, the “Population Hoechst High Intensity Objects (%)” value [12] was 3%, the “Population Membrane Permeable-Phenotype (%)” value [12] was 9% and the “Population Mitochondria Different-Phenotype (%)” value [12] was 68%. For the same compound, the “Population Normal (%)” value [12] was 96%, the “Population Pyknosed Nuclei (%)” value [12] was 41% and the “Total Cell Count” value [12] was 178.
